In the library only some 5.9% were active in any assay of this set; here they are far more common.
IDH1 R132H inh: inhibitors of human IDH1 R132H; O75874; IDH1 R132H reductase, diaphorase/resazurin fluorescence, 60 min; inhibition, % at 10 µM; hit rate 0.18% among 70,000; AID 624101; in the data active means inhibition above about 34%; inconclusive means no clear call, values can overlap the other calls; inactive means below about 11%
Target sequence (O75874 whole entry R132H): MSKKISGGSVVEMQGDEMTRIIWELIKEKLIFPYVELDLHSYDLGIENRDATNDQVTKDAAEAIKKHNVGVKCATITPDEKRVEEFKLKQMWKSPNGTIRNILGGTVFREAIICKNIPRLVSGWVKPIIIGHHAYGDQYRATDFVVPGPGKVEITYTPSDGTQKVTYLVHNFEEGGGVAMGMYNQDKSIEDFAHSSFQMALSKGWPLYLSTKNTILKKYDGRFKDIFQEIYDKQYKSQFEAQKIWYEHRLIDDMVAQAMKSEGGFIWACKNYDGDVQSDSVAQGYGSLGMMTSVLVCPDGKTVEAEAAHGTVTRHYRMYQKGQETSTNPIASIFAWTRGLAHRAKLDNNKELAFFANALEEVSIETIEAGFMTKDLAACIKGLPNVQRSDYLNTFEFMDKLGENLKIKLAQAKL
KDM4C inh: inhibitors of human demethylase GASC-1 KDM4C. Q9H3R0. GST-KDM4C 2-372, H3K9me3 peptide, LANCE TR-FRET. inhibition, % at 12.5 µM. hit rate 0.15% among 96,000;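 active means mean replicate inhibition above about 25%, with at least 55% of replicates also reaching it, limit read from the data, passing the limit was not always enough; inconclusive means only one of those two conditions met; inactive means neither condition met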
Target sequence (Q9H3R0 2-372 limits assumed): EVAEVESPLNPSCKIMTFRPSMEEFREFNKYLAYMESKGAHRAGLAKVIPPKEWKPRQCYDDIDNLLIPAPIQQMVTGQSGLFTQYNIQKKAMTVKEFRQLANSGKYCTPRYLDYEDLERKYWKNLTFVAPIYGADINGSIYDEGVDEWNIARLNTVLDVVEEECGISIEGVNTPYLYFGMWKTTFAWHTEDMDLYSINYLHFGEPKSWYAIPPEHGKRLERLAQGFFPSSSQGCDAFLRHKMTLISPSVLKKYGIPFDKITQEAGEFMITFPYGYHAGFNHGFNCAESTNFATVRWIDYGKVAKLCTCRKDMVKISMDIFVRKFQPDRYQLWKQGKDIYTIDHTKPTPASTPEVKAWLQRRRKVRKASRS
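Test system: N-terminal GST-fused human GASC-1 (KDM4C) fragment, residues 2-372; quantity: GASC-1 enzyme at 10 nM final in reaction; dosing: single dose; schedule: 30 min demethylation and 1 h detection at room temperature; signal: LANCE TR-FRET, excitation 340 nm, emissions 618 and 671 nm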
Pf Dd2 inh: blocks growth of Plasmodium falciparum Dd2 parasites | hit rate 2.3% among 94,000 | activity change, % at 10 µM | P. falciparum Dd2 growth, SYBR Green, 72 h; stronger effect = lower value; in the data active means activity change below about -80%; inconclusive means no clear call, values can overlap the other calls
T cruzi growth-1: blocks T. cruzi growth in NIH3T3 culture | hit rate 5.9% among 77,000 | T. cruzi beta-gal in NIH3T3, GalScreen luminescence, 90 h | inhibition, % at 8.34 µM;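 active means mean inhibition above about 93%, with at least 55% of replicates each passing it, limit read from the data, passing the limit was not always enough; inconclusive means only one of those two conditions holds; inactive means neither condition holds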
T cruzi growth-2: Trypanosoma cruzi proliferation inhibition; shares compounds with T cruzi growth-1; T. cruzi beta-gal in NIH3T3, GalScreen luminescence, 90 h; inhibition, % at 8.35 µM; hit rate 72% among 5,600;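 active means mean replicate inhibition above about 95% and at least 55% of replicates individually reaching it, limit read from the data; inconclusive means only one of the two criteria is met; inactive means neither criterion is met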
T cruzi growth-3: blocks T. cruzi growth in NIH3T3 host cells. shares compounds with T cruzi growth-1. T. cruzi beta-gal in NIH3T3, GalScreen luminescence, 90 h. inhibition, % at 2.09 µM. hit rate 21% among 5,600;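 active means mean inhibition above about 95%, with at least 55% of replicates also reaching it, limit read from the data; inconclusive means meets just one of the two conditions; inactive means meets neither condition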
NIH3T3 tox: kills mouse NIH/3T3 fibroblasts; shares compounds with T cruzi growth-1; NIH/3T3 viability, CellTiter-Glo ATP luminescence, 90 h; cytotoxicity (signal decrease), % at 8.35 µM; hit rate 14% among 5,600;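 active means mean signal decrease across replicates above about 35% based on untreated-well scatter, with enough replicates individually passing, limit read from the data; inconclusive means no rule stated though some were filed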
NIH3T3 tox 2: kills mouse NIH/3T3 fibroblasts | NIH/3T3 viability, CellTiter-Glo ATP luminescence, 90 h | inhibition, % at 24.9 µM | shares compounds with T cruzi growth-1 | AID 651744 | hit rate 56% among 5,600;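 active means mean loss of cell viability signal at or above a set limit, and enough replicates individually reaching it; inconclusive means meets only the mean limit or only the replicate share; inactive means meets neither condition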
Large screens that a line does not name were inactive (follow-up assays come after a bar, where shown).

OC[C@@H]1[C@@H](c2ccc(-c3ccccc3F)cc2)[C@@H]2CN(Cc3ccncc3)CCCCN12	none (no result: IDH1 R132H inh)
C[C@@H]1CN([C@H](C)CO)C(=O)c2cc(NC(=O)c3ccccc3)ccc2O[C@@H](C)CCCCO[C@@H]1CN(C)Cc1ccccc1	T cruzi growth-1 inconclusive | T cruzi growth-2 108 | T cruzi growth-3 inactive | NIH3T3 tox inactive | NIH3T3 tox 2 35
Cc1ccccc1S(=O)(=O)N1CCCCN2[C@H](CO)[C@@H](c3ccc(C#CCN(C)C)cc3)[C@@H]2C1	none (no result: IDH1 R132H inh)
C/C=C/c1ccc([C@@H]2[C@@H](CO)N(c3ncc(CC)s3)[C@H]2C#N)cc1	T cruzi growth-1 99 (no result: IDH1 R132H inh) | T cruzi growth-2 inactive | T cruzi growth-3 inactive | NIH3T3 tox inactive | NIH3T3 tox 2 inactive
CN(C)C(=O)c1ccc(-c2ccc([C@@H]3[C@H](CO)N4CCCCN(C(=O)C5CCC5)C[C@@H]34)cc2)cc1	T cruzi growth-1 106 (no result: IDH1 R132H inh, KDM4C inh) | T cruzi growth-2 103 | T cruzi growth-3 inconclusive | NIH3T3 tox inactive | NIH3T3 tox 2 inactive
COc1ccc(NC(=O)N2CCC3(CC2)CN(CC2CC2)[C@@H](CO)c2c3c3ccc(OC)cc3n2C)cc1	none (no result: IDH1 R132H inh, KDM4C inh, T cruzi growth-1)
CNC[C@H]1OCCCC[C@@H](C)Oc2ccc(NC(=O)Cc3ccccc3)cc2C(=O)N([C@@H](C)CO)C[C@H]1C	T cruzi growth-1 inconclusive (no result: IDH1 R132H inh) | T cruzi growth-2 inactive | T cruzi growth-3 inactive | NIH3T3 tox inactive | NIH3T3 tox 2 inactive
O=C(Nc1nccs1)[C@H]1[C@H](CO)[C@H]2Cn3c(ccc(-c4ccccc4)c3=O)[C@H]2N1CC1CCCC1	T cruzi growth-1 98 (no result: IDH1 R132H inh) | T cruzi growth-2 106 | T cruzi growth-3 inactive | NIH3T3 tox inactive | NIH3T3 tox 2 64
CO[C@H]1C=C[C@@](C)(O)/C=C/C(=O)O[C@H](C)[C@@H](C)CC/C=C\1C	none (no result: KDM4C inh, Pf Dd2 inh, T cruzi growth-1)
Cc1ccc(S(=O)(=O)N(C)C[C@@H]2OCCCC[C@H](C)Oc3ccc(NC(=O)c4ccccc4)cc3C(=O)N([C@H](C)CO)C[C@@H]2C)cc1	T cruzi growth-1 95 | T cruzi growth-2 104 | T cruzi growth-3 inactive | NIH3T3 tox inactive | NIH3T3 tox 2 inconclusive
CN1c2ccc(Br)cc2[C@H]2[C@H](CCN2C(=O)C2CC2)[C@H]1CO	T cruzi growth-1 104.4 (no result: IDH1 R132H inh) | T cruzi growth-2 inactive | T cruzi growth-3 inactive | NIH3T3 tox inactive | NIH3T3 tox 2 inactive
O=C(Nc1ccc(F)cc1)N1CCCCN2[C@H](CO)[C@H](c3ccc(C#CC4CC4)cc3)[C@@H]2C1	T cruzi growth-1 105.7 (no result: IDH1 R132H inh) | T cruzi growth-2 107.1 | T cruzi growth-3 inactive | NIH3T3 tox inactive | NIH3T3 tox 2 inactive
CC(C)C#Cc1ccc([C@H]2[C@@H](C#N)N(C(=O)C3CCC3)[C@H]2CO)cc1	T cruzi growth-1 98 (no result: IDH1 R132H inh) | T cruzi growth-2 100 | T cruzi growth-3 inactive | NIH3T3 tox inactive | NIH3T3 tox 2 37
Cc1cc(OCCCC(=O)Nc2sc3c(c2C#N)CCCC3)cc(C)c1Cl	none (no result: KDM4C inh, Pf Dd2 inh, T cruzi growth-1)
C[C@@H]1CN([C@@H](C)CO)C(=O)c2cccc(NC(=O)Nc3ccc(C(F)(F)F)cc3)c2O[C@@H]1CN(C)C(=O)Nc1cccc2ccccc12	none
Cc1ccc(S(=O)(=O)N(C)C[C@H]2OCCCC[C@H](C)Oc3ccc(NS(=O)(=O)c4cccs4)cc3C(=O)N([C@H](C)CO)C[C@H]2C)cc1	T cruzi growth-1 109 (no result: IDH1 R132H inh) | T cruzi growth-2 103 | T cruzi growth-3 inactive | NIH3T3 tox inactive | NIH3T3 tox 2 inactive
CO[C@@H]1CN(C)C(=O)c2ccc(NC(=O)c3nc4ccccc4s3)cc2OC[C@H](C)N(Cc2cccnc2)C[C@H]1C	none (no result: IDH1 R132H inh)
CC(C)C#Cc1ccc2c(c1)O[C@H](CN(C)C(=O)c1ccccc1)[C@@H](C)CN([C@H](C)CO)S2(=O)=O	T cruzi growth-1 115 | T cruzi growth-2 105 | T cruzi growth-3 inactive | NIH3T3 tox inactive | NIH3T3 tox 2 30
O=C(CN1CCOCC1)N1CCCCN2[C@@H](CO)[C@@H](c3ccc(/C=C/c4ccccc4)cc3)[C@@H]2C1	T cruzi growth-1 105 (no result: IDH1 R132H inh) | T cruzi growth-2 105 | T cruzi growth-3 inactive | NIH3T3 tox inactive | NIH3T3 tox 2 105
CN(C)Cc1cn(CC[C@@H]2CC[C@H](NS(=O)(=O)c3ccccc3)[C@H](CO)O2)nn1	none (no result: Pf Dd2 inh, T cruzi growth-1)
CCC1(c2ncc[nH]2)Cc2ccccc2O1 (stereo not drawn)	none (no result: KDM4C inh, Pf Dd2 inh, T cruzi growth-1)
O=C(Nc1ccccc1[N+](=O)[O-])c1cccc(S(=O)(=O)N2CCOCC2)c1	none (no result: KDM4C inh, Pf Dd2 inh, T cruzi growth-1)
C[C@H](CO)N1C[C@H](C)[C@@H](CN(C)Cc2ccc3c(c2)OCO3)Oc2ccc(NS(=O)(=O)c3ccccc3)cc2C1=O	none
O=C(C[C@@H]1CC[C@@H]2[C@H](COC[C@@H](O)CN2Cc2ccc(Oc3ccccc3)cc2)O1)N1CCN(c2ccccc2)CC1	T cruzi growth-1 96 (no result: IDH1 R132H inh) | T cruzi growth-2 98 | T cruzi growth-3 inactive | NIH3T3 tox inactive | NIH3T3 tox 2 32
CO[C@H]1/C=C\O[C@@]2(C)Oc3c(C)c(O)c4c(O)c(c(/C=N\N5CCN(C)CC5)c(O)c4c3C2=O)NC(=O)/C(C)=C\C=C/C(C)[C@H](O)[C@@H](C)[C@@H](O)[C@@H](C)[C@@H](OC(C)=O)[C@@H]1C (stereo partly drawn)	none (no result: KDM4C inh, Pf Dd2 inh, T cruzi growth-1)
COCC#Cc1ccc2c(c1)O[C@H](CN(C)Cc1ccccn1)[C@H](C)CN([C@H](C)CO)S2(=O)=O	none
CCCC#Cc1ccc([C@H]2[C@@H](C#N)N(C(=O)C3CC3)[C@@H]2CO)cc1	T cruzi growth-1 inconclusive (no result: IDH1 R132H inh) | T cruzi growth-2 102.7 | T cruzi growth-3 inactive | NIH3T3 tox inactive | NIH3T3 tox 2 inactive
COc1cccc(-c2ccc([C@@H]3[C@H]4CN(C(=O)NC(C)C)CCCCN4[C@H]3CO)cc2)c1	none (no result: IDH1 R132H inh)
Cc1ccc(S(=O)(=O)N(C)C[C@@H]2OCCCC[C@@H](C)Oc3ccc(NS(=O)(=O)c4cccs4)cc3C(=O)N([C@@H](C)CO)C[C@H]2C)cc1	IDH1 R132H inh inconclusive
Cc1ccc(S(=O)(=O)Nc2ccc3c(c2)C(=O)N([C@H](C)CO)C[C@H](C)[C@@H](CN(C)C(=O)Nc2ccc(C(F)(F)F)cc2)OCCCC[C@H](C)O3)cc1	T cruzi growth-1 109 (no result: IDH1 R132H inh) | T cruzi growth-2 105 | T cruzi growth-3 113 | NIH3T3 tox inactive | NIH3T3 tox 2 inactive
CC(=O)c1ccc(NC(=O)CSc2nnc(-c3cccs3)n2-c2ccccc2)cc1	none (no result: KDM4C inh, Pf Dd2 inh, T cruzi growth-1)
COc1ccc(C)cc1N(CC(=O)Nc1cccc(Cl)c1Cl)S(C)(=O)=O	none (no result: KDM4C inh, Pf Dd2 inh, T cruzi growth-1)

Compound activity: PubChem, Broad Institute
